Compound activity (PubChem BioAssay)
In the library only some 3.5% were active in any assay of this set; here they are far more common.
FXIa inh – human FXIa protease inhibitors, primary screen, biochemical, 1536-well; AID 798, 2007; 220,000 compounds, 0.14% hits; Coagulation factor XI (Homo sapiens), P03951; inhibition, % at 5 µM; purified FXIa, Boc-Glu-Ala-Arg-AMC fluorogenic substrate;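 active means inhibition of at least 40%; inactive means inhibition below 40%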;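 further: fluorescence of freed AMC excited at 355 nm; 0% = enzyme without compound and 100% = no enzyme blank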
hK5 inh – human KLK5 protease inhibitors, primary screen, biochemical, 1536-well | recombinant hK5, fluorogenic AMC substrate cleavage | inhibition, % at 5 µM | 210,000 compounds, 0.59% hits | Kallikrein-5 (Homo sapiens), Q9Y337;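 active means inhibition of 40% or more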;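 further: 0% = enzyme controls without compound and 100% = no-enzyme blanks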
STAT3 activator – IL-6 driven STAT3 reporter potentiators, primary screen, U3A cells, luciferase, luminescence, MLSCN library | IL-6 STAT3-luciferase reporter; 100% = signal with IL-6 EC80 alone | activation (% of control), % at 5.6 µM | 190,000 compounds, 0.91% hits | AID 871, 2007;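 active means activation above the screen-wide mean of compound activation plus 3 SD, cut at about 130% in these data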;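 further: 0% = background luminescence of wells with medium and substrate only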
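Assay system – human STAT1-deficient U3A cells with stable STAT3-luciferase reporter · Also added – IL-6 (33 ng/mL) · Schedule – compound 1 h, then IL-6 6 h at 37 °C · Technique – reporter luminescence signal · Evaluation – % activation versus median of IL-6-stimulated wells · Benchmarks – IL-6-only wells as 100% reference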
AHR activator – AHR activators, primary screen, cell-based, luminescence, luciferase reporter, human | Aryl hydrocarbon receptor (Homo sapiens), P35869 | AHR-responsive luciferase reporter cells | activation, % at 5 µM | 320,000 compounds, 2.5% hits | AID 2796, 2010; in the data active means activation above about 47%;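 further: 0% = vehicle wells and 100% = reference agonist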
Target sequence (P35869 whole entry, looked up): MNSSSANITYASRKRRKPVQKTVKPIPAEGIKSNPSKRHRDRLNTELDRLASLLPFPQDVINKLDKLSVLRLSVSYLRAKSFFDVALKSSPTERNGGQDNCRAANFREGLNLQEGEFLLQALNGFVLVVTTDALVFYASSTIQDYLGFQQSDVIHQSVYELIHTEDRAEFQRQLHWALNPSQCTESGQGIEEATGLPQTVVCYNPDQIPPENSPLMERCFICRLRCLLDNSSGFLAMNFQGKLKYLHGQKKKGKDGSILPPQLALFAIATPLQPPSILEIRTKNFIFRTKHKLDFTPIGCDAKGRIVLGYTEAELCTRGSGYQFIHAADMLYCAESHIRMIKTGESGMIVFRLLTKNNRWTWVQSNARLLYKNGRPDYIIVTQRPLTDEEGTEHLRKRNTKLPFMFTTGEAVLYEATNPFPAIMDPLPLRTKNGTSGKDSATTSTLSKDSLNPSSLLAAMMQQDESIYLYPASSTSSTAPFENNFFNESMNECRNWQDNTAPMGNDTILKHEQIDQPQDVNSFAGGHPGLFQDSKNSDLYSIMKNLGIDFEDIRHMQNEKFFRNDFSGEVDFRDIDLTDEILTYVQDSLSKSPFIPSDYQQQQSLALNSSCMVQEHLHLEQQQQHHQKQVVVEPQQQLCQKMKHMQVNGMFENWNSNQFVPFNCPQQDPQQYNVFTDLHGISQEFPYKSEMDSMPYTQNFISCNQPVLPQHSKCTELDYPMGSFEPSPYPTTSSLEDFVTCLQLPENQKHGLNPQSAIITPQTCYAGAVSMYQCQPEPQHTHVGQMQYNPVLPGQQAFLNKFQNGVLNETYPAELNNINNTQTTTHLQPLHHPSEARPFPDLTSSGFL
FXIIa inh 1536 – human FXIIa protease inhibitors, primary screen, biochemical, 1536-well | AID 800, 2007 | inhibition, % at 5 µM | purified FXIIa, Boc-QGR-AMC fluorogenic substrate, 2 h | 220,000 compounds, 0.3% hits; in the data active means inhibition above about 40%;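 further: 0% = enzyme with no compound and 100% = blank without enzyme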
Thrombin inh – human alpha-thrombin inhibitors, primary screen, counter-screen for coagulation protease inhibitor project, biochemical, 1536-well, fluorogenic AMC substrate | Prothrombin (Homo sapiens), P00734 | Boc-VPR-AMC fluorogenic substrate cleavage | inhibition, % at 5 µM | 220,000 compounds, 0.26% hits | AID 1046, 2008;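 active means inhibition at or above 40%; inactive means inhibition below 40%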;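 further: 0% = enzyme with no compound and 100% = wells without enzyme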
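System: human alpha-thrombin protein; Compound dosing: one concentration per compound, 5 µM, with 0.2% DMSO; Timing: reaction at room temperature; Technique: AMC fluorescence, 355/460 nm; Controls: enzyme without compound as high, wells lacking enzyme as low.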
AHR act cf – AHR activators, confirmation, cell-based, luminescence, luciferase reporter, human | activation, % at 9 µM | human cells, AHR-responsive luciferase reporter | shares compounds with AHR activator | 2,300 compounds, 87% hits; in the data active means activation above about 49%;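 further: HepG2 hepatoma cells carrying a DRE-driven firefly luciferase reporter; 0% = vehicle wells and 100% = reference agonist wells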
PXR counter – human PXR activators, counter-screen for AHR activator project, cell-based, luciferase luminescence; shares compounds with AHR activator; cell-based PXR reporter; activation, % at 11.6 µM; 2,300 compounds, 88% hits; AID 434939, 2010; in the data active means activation above about 11%;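 further: human hepatoma DPX-2 cells expressing full-length human PXR; 0% = DMSO and 100% = reference agonist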
Starred values were filed as active, the others as inactive; · = no result shown.

SMILES | FXIa inh | hK5 inh | STAT3 activator | AHR activator | FXIIa inh 1536 | Thrombin inh | AHR act cf | PXR counter
COC(=O)c1ccc(NC(=O)c2cc(-c3ccncc3)nc3ccccc23)cc1 | · | · | · | 4.5 | · | · | · | ·
O=C(c1cccs1)n1nc(-c2ccc(Cl)cc2)nc1NCc1ccco1 | 3.3 | -1.8 | 85.8 | 9.3 | 16.8 | 7.4 | · | ·
CC(=O)Nc1cccc(-c2nc3ccccc3s2)c1 | -7.8 | -7.1 | 101.7 | 124.3* | 0.8 | -1.6 | 99.4* | 20.1*
CC(Oc1cccc(Cl)c1)C(=O)Nc1ccc(S(=O)(=O)N(C)C2CCN(C)CC2)cc1 (stereo unspecified) | · | · | · | 0.8 | · | · | · | ·
COc1ccccc1NC(=O)Nc1cccnc1 | 3.1 | 3.3 | 106.8 | 122.2* | 10.6 | -3.9 | 93.2* | ·
CCC(C)(C)NC(=O)C1CCN(c2nc(OC)nc(OC)n2)CC1 | -2.9 | -16.0 | 100.9 | 0.1 | -1.5 | -0.1 | · | ·
N#C/C(=C1/CCCCCN1)c1nc2ccccc2[nH]1 | -0.8 | 13.2 | 107.7 | 115.1* | 2.9 | -4.8 | 143.9* | 48.4*
Cc1ccc(F)c(NC(=S)Nc2cccc3ccccc23)c1 | · | · | · | 94.4* | · | · | 9.1 | 106.4*
COc1ccc(CN(C)C(=O)c2cc(S(=O)(=O)Nc3ccccc3F)ccc2C)c(OC)c1 | · | · | · | -1.3 | · | · | · | ·
CCn1cc(Br)c(C(=O)Nc2ccc(Cl)cc2Cl)n1 | -1.7 | -1.6 | 93.3 | 81.8* | 6.0 | -11.6 | 126.5* | 11.3*
COc1ccc2nc(NC(=O)CSc3n[nH]c(N)n3)sc2c1 | · | · | · | 93.6* | · | · | 108.3* | 21.5*
COCCCNC(=O)c1ccc(S(=O)(=O)c2ccc(Cl)cc2)c(NC(C)=O)c1 | · | · | · | 0.7 | · | · | · | ·
Cc1[nH]c(C)c(S(=O)(=O)N2CCN(c3ccccc3F)CC2)c1C(=O)N1CCCC1 | · | · | · | 3.0 | · | · | · | ·
CCSc1nc2ccccc2n1C(=O)/C=C\c1ccc(OC)c(OC)c1 | 17.3 | 0.4 | 109.3 | 0.1 | 21.3 | -1.1 | · | ·
COc1ccccc1N/C(=N/S(=O)(=O)c1ccc(C)cc1)c1ccccc1 | 1.0 | -9.0 | 99.3 | 2.0 | 6.2 | 0.5 | · | ·
CCOC(=O)N/N=C/c1cn(CCCOc2ccccc2)c2ccccc12 | 7.8 | -2.3 | 102.0 | 104.7* | 9.0 | -7.2 | 84.6* | 33.9*
N#C/C(=C(\O)c1cc(Cl)sc1Cl)c1nc2ccccc2[nH]1 | · | · | · | 89.0* | · | · | 160.7* | 12.9*
CCc1cccc(C)c1NC(=O)Nc1ccc2c(c1)OCO2 | 6.6 | -4.8 | 103.9 | 26.9 | 14.8 | 3.7 | · | ·
On1c(-c2ccccc2)nc2ccccc21 | -2.5 | 0.7 | · | 7.0 | 5.8 | -5.3 | · | ·
COc1ccc([N+](=O)[O-])cc1N/C(=N/S(=O)(=O)c1ccccc1)c1ccccc1 | -2.6 | -4.5 | 101.1 | 113.4* | 3.2 | -4.0 | 84.0* | 132.8*
CCn1nc(C)c(CN2CCC(n3nccc3NC(=O)Cc3ccccc3)CC2)c1C | · | · | · | 1.6 | · | · | · | ·
COc1cc2c(cc1NC(=O)Nc1ccc(C)cc1)oc1ccccc12 | -10.0 | -17.5 | 93.8 | 86.8* | -3.3 | -7.1 | 98.3* | ·
Cc1nnc(N/N=C/c2ccc(Br)cc2)n1N | · | · | · | 38.7 | · | · | · | ·
O=c1oc2ccccc2c(O)c1/C=N/c1ncccn1 | · | · | · | 3.2 | · | · | · | ·
Cc1ccccc1OCC(=O)N1CCCc2ccccc21 | 4.0 | -13.2 | 91.7 | -3.6 | 3.4 | -3.9 | · | ·
SMILES | FXIa inh | hK5 inh | STAT3 activator | AHR activator | FXIIa inh 1536 | Thrombin inh | AHR act cf | PXR counter
Fc1ccc(/C=N/NC(=S)Nc2ccc(Cl)cc2Cl)cc1 | 1.3 | 2.4 | · | 84.0* | 8.6 | 0.8 | 107.2* | 7.2
CC/C(=N/OC(=O)c1cccc(C)c1)C(=O)c1cccs1 | -1.6 | -0.5 | 96.0 | 1.2 | 7.8 | -1.9 | · | ·
Cc1cc(=O)n(CC(=O)NC2CC2)c2c1c(C)nn2-c1ccccc1 | · | · | · | 87.5* | · | · | 83.8* | 77.1*
CC/C(=N\NC(=O)c1c[nH]c2ccccc12)c1cccs1 | 9.6 | -9.3 | 115.2 | 83.0* | 10.1 | 0.0 | 151.4* | 54.8*
Cc1cc(C)cc(NC(=O)Cc2ccc(-n3cccc3)cc2)c1 | 3.3 | -10.7 | 93.6 | -0.2 | 15.0 | -8.4 | · | ·
Cc1cccc2cc(C#N)c(SCCN3CCCCC3)nc12 | · | · | 104.5 | 80.9* | · | · | 101.2* | 47.8*
Cc1nn(CC(=O)Nc2ccc(C(=O)N3CCCC3)cc2)c(=O)c2ccccc12 | -4.1 | 13.4 | 106.6 | 86.4* | 2.7 | -2.3 | 5.5 | 5.2
CCOc1ccc(-c2nc(N)nc(C)c2-c2ccc(Cl)cc2)c(O)c1 | · | · | · | 89.9* | · | · | 78.7* | 39.1*
Fc1ccc(-c2cnn3c(-c4ccncc4)ccnc23)cc1 | -7.5 | -12.8 | 74.4 | 134.6* | -1.2 | -3.0 | 45.0 | 26.5*
Cc1ccc2c(c1)c1nnc(SCC(=O)NC3CC3)nc1n2C | · | · | · | 79.4* | · | · | 100.2* | 19.1*
Cc1cccc(Nc2nc(-c3ccc(F)cc3)cs2)n1 | · | · | · | 79.5* | · | · | 110.9* | 10.3*
CC1CCCN(C(=O)CCc2nnc(-c3ccc4c(c3)OCO4)o2)C1 (stereo unspecified) | · | · | · | 13.9 | · | · | · | ·
Cc1nc(C)c(-c2csc(Nc3ccc(N)cc3)n2)s1 | · | · | · | 126.5* | · | · | 21.8 | 19.2*
O=c1sc2ccccc2n1CCOc1ccccc1 | -0.9 | -9.9 | 108.4 | 108.8* | 13.1 | 3.9 | 123.2* | 29.9*
COc1ccc(/C=C/C(=O)C2(O)CCCCC2)cc1OC | 25.1 | 23.6 | 94.2 | 4.0 | 10.5 | 3.0 | · | ·
COc1cc2c(cc1NC(=O)c1cc(-c3ccncc3)nc3ccccc13)oc1ccccc12 | 8.3 | -7.9 | 103.2 | 82.7* | 16.8 | 2.2 | 71.2* | 13.1*
CCOC(=O)c1cnn(-c2nc(SC)nc3sc4c(c23)CCCC4)c1N | -2.5 | -19.7 | 90.3 | 6.8 | 0.2 | 2.0 | · | ·
Clc1cc2nc(-c3cccnc3Cl)[nH]c2cc1Cl | · | · | · | 112.7* | · | · | 108.1* | 44.8*
Cn1ccs/c1=N\C(=O)Nc1cccc(C(F)(F)F)c1 | · | · | · | 106.5* | · | · | 111.0* | 60.4*
